≈ marks a conversion by molar mass, not a printed value. Calls of active or inactive are those of the source. The calls are words filed in the database; no cut-off is given here.
How the values were obtained:
[1] = Intrinsic clearance in CD-1 mouse liver microsomes in presence of NADPH up to 30 mins by UPLC-MS/MS analysis; format: ADME, microsome; conditions: 0.5 h
Cytochrome P450 2C19 = Cytochrome P450 2C19 (Homo sapiens, UniProt P33261); assay: Inhibition of CYP2C19 (unknown origin); format: ADME
Chain of Cytochrome P450 2C19 (P33261 whole entry): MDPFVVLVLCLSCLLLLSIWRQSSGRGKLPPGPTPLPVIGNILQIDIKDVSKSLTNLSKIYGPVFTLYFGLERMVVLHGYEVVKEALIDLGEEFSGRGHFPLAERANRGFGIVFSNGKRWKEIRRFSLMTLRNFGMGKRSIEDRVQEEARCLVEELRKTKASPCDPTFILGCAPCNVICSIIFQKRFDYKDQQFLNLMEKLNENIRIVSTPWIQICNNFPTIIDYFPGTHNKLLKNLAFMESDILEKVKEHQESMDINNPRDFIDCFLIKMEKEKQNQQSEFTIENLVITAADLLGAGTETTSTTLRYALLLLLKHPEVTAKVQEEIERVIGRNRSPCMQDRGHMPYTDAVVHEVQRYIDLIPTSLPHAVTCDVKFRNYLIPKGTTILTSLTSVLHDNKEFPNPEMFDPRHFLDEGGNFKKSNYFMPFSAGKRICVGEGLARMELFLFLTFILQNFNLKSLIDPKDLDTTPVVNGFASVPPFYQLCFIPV

Cytochrome P450 2D6 = Cytochrome P450 2D6 (Homo sapiens, UniProt P10635); assay: Inhibition of CYP2D6 (unknown origin); format: ADME
Chain of Cytochrome P450 2D6 (P10635 whole entry): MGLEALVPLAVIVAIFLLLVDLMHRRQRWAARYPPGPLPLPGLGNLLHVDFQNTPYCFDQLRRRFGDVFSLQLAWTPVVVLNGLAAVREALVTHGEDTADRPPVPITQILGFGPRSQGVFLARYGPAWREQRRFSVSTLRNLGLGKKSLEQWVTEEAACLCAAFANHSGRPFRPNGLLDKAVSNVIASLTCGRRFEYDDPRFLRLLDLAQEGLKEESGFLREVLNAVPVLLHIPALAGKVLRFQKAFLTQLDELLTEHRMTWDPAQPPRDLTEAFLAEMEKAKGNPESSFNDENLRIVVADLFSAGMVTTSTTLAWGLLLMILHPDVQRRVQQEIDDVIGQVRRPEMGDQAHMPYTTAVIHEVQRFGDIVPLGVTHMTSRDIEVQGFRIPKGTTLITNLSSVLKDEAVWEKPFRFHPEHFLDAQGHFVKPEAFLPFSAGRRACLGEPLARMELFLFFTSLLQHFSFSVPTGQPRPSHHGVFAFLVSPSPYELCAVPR

Cytochrome P450 1A2 = molecular target: T1, Cytochrome P450 1A2 (Homo sapiens, UniProt P05177); assay: Inhibition of CYP1A2 (unknown origin); format: ADME
T1 sequence (P05177 whole entry): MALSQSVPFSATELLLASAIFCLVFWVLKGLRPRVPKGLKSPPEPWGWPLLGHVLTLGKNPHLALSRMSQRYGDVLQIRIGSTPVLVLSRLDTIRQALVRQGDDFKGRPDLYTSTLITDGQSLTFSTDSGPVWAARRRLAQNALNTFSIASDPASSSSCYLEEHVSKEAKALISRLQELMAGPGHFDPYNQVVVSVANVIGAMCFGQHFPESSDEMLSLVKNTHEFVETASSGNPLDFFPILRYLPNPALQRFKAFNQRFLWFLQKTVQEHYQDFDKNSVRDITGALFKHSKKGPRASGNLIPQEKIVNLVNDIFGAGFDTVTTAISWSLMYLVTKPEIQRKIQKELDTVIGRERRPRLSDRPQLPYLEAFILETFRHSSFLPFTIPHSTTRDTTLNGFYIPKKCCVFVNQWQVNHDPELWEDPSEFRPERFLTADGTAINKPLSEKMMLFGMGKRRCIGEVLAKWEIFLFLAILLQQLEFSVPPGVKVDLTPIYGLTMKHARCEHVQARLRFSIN

Vero [2] = assay: Cytotoxicity against African green monkey Vero cells; format: cell-based; conditions: chlorocebus sabaeus
Cytochrome P450 2C9 = Cytochrome P450 2C9 (Homo sapiens, UniProt P11712); assay: Inhibition of CYP2C9 (unknown origin); format: ADME
Chain of Cytochrome P450 2C9 (P11712 whole entry): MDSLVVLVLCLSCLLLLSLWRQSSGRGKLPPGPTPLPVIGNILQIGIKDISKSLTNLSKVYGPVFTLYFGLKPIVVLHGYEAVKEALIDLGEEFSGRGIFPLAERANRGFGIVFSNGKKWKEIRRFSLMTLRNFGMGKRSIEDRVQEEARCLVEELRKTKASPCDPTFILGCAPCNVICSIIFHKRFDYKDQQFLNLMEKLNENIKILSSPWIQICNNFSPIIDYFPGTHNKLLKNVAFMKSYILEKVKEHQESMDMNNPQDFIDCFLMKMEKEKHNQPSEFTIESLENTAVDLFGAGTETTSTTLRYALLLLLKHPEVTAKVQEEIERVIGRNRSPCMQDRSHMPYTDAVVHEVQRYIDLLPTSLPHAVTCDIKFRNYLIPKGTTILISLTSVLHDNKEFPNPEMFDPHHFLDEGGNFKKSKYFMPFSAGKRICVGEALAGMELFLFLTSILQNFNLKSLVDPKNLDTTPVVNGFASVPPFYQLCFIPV

[3] = system: Mycobacterium tuberculosis; assay: Antimycobacterial activity against Mycobacterium tuberculosis H37Rv ATCC 25618 after 5 days; format: functional; conditions: H37Rv ATCC 25618, 120 h
Procedure, shortened: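 Growth measured in Middlebrook 7H9 with 10% OADC and 0.05% Tween 80 under aerobic conditions, covering H37Rv (ATCC 25618) and QcrB mutant strains. Growth read after 5 days at 37 °C. MIC90 is the concentration giving 90% growth inhibition, obtained by curve fitting (Levenberg–Marquardt). Mean ± SD of at least two independent experiments.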

Mus musculus [4] = assay: AUC in C57 Black mouse at 3 mg/kg, iv administered as bolus dose by UPLC-MS/MS analysis; format: ADME, organism-based; conditions: in vivo
[5] = Clearance in human liver microsomes; format: ADME, microsome
[6] = molecular target: Cytochrome bc1 complex cytochrome b subunit (Mycobacterium tuberculosis (strain ATCC 25618 / H37Rv)) (UniProt P9WP37); assay: Inhibition of QcrB in Mycobacterium tuberculosis H37Rv ATCC 25618 assessed as reduction in ATP level measured after 24 hrs by BacTiter-Glo assay
Chain of Cytochrome bc1 complex cytochrome b subunit (Mycobacterium tuberculosis (strain ATCC 25618 / H37Rv)) (P9WP37 whole entry, one chain of several): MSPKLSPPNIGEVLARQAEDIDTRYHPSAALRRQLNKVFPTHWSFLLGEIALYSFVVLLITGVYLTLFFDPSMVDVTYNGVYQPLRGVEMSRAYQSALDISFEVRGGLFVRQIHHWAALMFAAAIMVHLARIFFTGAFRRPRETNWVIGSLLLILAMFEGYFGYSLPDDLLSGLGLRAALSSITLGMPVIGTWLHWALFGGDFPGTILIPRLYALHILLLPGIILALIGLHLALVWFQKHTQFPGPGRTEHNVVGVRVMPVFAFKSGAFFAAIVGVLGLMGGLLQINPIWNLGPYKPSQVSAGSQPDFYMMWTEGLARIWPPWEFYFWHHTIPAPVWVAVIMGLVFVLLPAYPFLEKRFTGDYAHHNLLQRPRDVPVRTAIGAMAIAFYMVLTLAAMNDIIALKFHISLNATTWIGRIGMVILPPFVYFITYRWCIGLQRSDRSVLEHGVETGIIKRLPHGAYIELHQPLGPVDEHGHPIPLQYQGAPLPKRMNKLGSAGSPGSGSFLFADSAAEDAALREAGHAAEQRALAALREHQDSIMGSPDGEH
Procedure, shortened: (§1)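 H37Rv exposed to compounds for 24 h. Intrabacterial ATP measured by BacTiter-Glo as relative luminescence units, with growth followed by OD590. Representative of 2 independent experiments.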

[7] = molecular target: Cytochrome bc1 complex cytochrome b subunit (Mycobacterium tuberculosis (strain ATCC 25618 / H37Rv)) (UniProt P9WP37); assay: Inhibition of QcrB in Mycobacterium tuberculosis H37Rv ATCC 25618 assessed as reduction in ATP level measured up to 0.1 uM after 24 hrs by BacTiter-Glo assay; procedure, shortened: as §1
Vero [8] = assay: Cytotoxicity against African green monkey Vero cells assessed as growth inhibition measured after 2 days by CellTiter-Glo assay; format: cell-based; conditions: Chlorocebus sabaeus, 48 h
Mus musculus [9] = assay: In vivo drug metabolism in C57 Black mouse assessed as de-ethylation at 3 mg/kg, iv administered as bolus dose or 10 mg/kg, po via gavage by UPLC-MS/MS analysis; format: ADME, organism-based
Mus musculus [10] = assay: In vivo drug metabolism in C57 Black mouse assessed as oxidation of morpholine at 3 mg/kg, iv administered as bolus dose or 10 mg/kg, po via gavage by UPLC-MS/MS analysis; format: ADME, organism-based
Mus musculus [11] = assay: Toxicity in C57BL/6 mouse infected with Mycobacterium tuberculosis H37Rv at 100 mg/kg, po for 4 consecutive days starting from day 5 post infection; format: organism-based; conditions: in vivo
Mus musculus [12] = assay: Toxicity in C57BL/6 mouse infected with Mycobacterium tuberculosis H37Rv at 30 mg/kg, po for 8 consecutive days starting from day 1 post infection; format: organism-based; conditions: in vivo

`COc1cccc(CCOc2cc(N3CCOCC3)sc2C(N)=O)c1` gave an intrinsic clearance [1] of 10 mL/min/g.

`COc1ccccc1CCOc1cc(N2CCOCC2)sc1C(N)=O` gave an intrinsic clearance [1] of 26 mL/min/g.

For `NC(=O)c1sc(N2CCOCC2)cc1OCCc1ccccc1`, the INH (Cytochrome P450 2C19) was 5.9 µM, the INH (Cytochrome P450 2D6) was 5 µM and the INH (Cytochrome P450 1A2) was < 5 µM. The Activity (Vero [2]) was > 100 µM, the INH (Cytochrome P450 2C9) was 5.1 µM and the MIC90 [3] was 0.72 to 0.8 µM (≈ 0.239 to 0.266 µg/mL). For the same compound, the AUC (Mus musculus [4]) was 29000 ng·min/mL, the CLH [5] was 3.5 mL/min/g and the inhibition [6] was “Dose-dependent effect”.

`NC(=O)c1sc(N2CCOCC2)cc1OCc1ccccc1` showed an intrinsic clearance [1] of 14 mL/min/g.

For `CC1(COc2cc(N3CCOCC3)sc2C(N)=O)COC1`, the AUC (Mus musculus [4]) was 980000 ng·min/mL.

With `NC(=O)c1sc(N2CCOCC2=O)cc1OCCc1ccccc1` the intrinsic clearance [1] was 7 mL/min/g.

Work on `NC(=O)c1sc(CN2CCOCC2)cc1OCCc1ccccc1` yielded an intrinsic clearance [1] of 3 mL/min/g.

With `CCc1nc2ccc(Cl)cn2c1C(=O)NCc1ccc(N2CCC(c3ccc(OC(F)(F)F)cc3)CC2)cc1` the inhibition [7] was “Active”.

In the case of `NC(=O)c1sc(-n2nccn2)cc1OCCc1ccccc1`, the intrinsic clearance [1] is reported as 30 mL/min/g.

`CNC(=O)c1sc(N2CC3CC2CO3)cc1OCCc1ccccc1` (stereo not drawn) gave an intrinsic clearance [1] of 13 mL/min/g.

For `COCCN(C)c1cc(OCCc2ccccc2)c(C(N)=O)s1`, the IC50 (Vero [8]) was > 100 µM, the MIC90 [3] was > 20 µM and the intrinsic clearance [1] was 28 mL/min/g.

In the case of `COC(=O)c1sc(N2CCOCC2)cc1OCCc1ccccc1`, the intrinsic clearance [1] is reported as 50 mL/min/g.

Compound `COc1ccc(CCOc2cc(N3CCOCC3)sc2C(N)=O)cc1` has an MIC90 [3] of 0.6 to 0.63 µM (≈ 0.217 to 0.228 µg/mL).

Work on `NC(=O)c1sc(N2CCOCC2)cc1OCCN1CCOCC1` yielded an intrinsic clearance [1] of 0.9 mL/min/g.

With `CNC(=O)c1sc(N2CCOCC2)cc1OCCc1ccccc1` the intrinsic clearance [1] was 36 mL/min/g and the inhibition [6] was “Dose-dependent effect”.

Work on `CON(C)C(=O)c1sc(N2CCOCC2)cc1OCCc1ccccc1` yielded an IC50 (Vero [8]) of 78 µM.

In the case of `NC(=O)c1ccc(N2CCOCC2)cc1OCCc1ccccc1`, the intrinsic clearance [1] is reported as 12 mL/min/g.

In the case of `CCOC(=O)NC(=O)c1sc(N2CCOCC2)cc1OCCc1ccccc1`, the intrinsic clearance [1] is reported as 1 mL/min/g.

For `NC(O)C1SC(N2CCOCC2)CC1OCC(F)(F)C1CCCCC1` (stereo not drawn), the IC50 (Vero [8]) was 95 µM, the MIC90 [3] was > 20 µM and the intrinsic clearance [1] was 19 mL/min/g.

For `CC1COCCN1c1cc(OCCc2ccccc2)c(C(N)=O)s1` (stereo not drawn), the IC50 (Vero [8]) was 77 µM, the MIC90 [3] was > 20 µM and the intrinsic clearance [1] was 11 mL/min/g.

In the case of `NC(=O)c1sc(N2CCOCC2)cc1OCCc1ccc(OC(F)(F)F)cc1`, the Drug metabolism (Mus musculus [9]) is reported as “Metabolite_Detected”, the Drug metabolism (Mus musculus [10]) is reported as “Metabolite_Detected” and the MIC90 [3] is reported as 0.2 to 0.24 µM (≈ 0.0833 to 0.0999 µg/mL). For the same compound, the Activity (Mus musculus [11]) was “Non-Toxic” and the inhibition [6] was “Dose-dependent effect”.

In the case of `NC(=O)c1sc(N2CCOCC2)cc1CCCc1ccc(F)cc1`, the IC50 (Vero [8]) is reported as > 100 µM, the MIC90 [3] is reported as 0.9 µM (≈ 0.314 µg/mL) and the intrinsic clearance [1] is reported as 13 mL/min/g.

`O=C(NO)c1sc(N2CCOCC2)cc1OCCc1ccccc1` showed an intrinsic clearance [1] of 6 mL/min/g.

In the case of `NC(=O)c1sc(N2CCOCC2)cc1OCCc1cccc(F)c1`, the intrinsic clearance [1] is reported as 18 mL/min/g and the inhibition [6] is reported as “Dose-dependent effect”.

In the case of `COc1c(N2C[C@@H]3CCCN[C@@H]3C2)c(F)cc2c(=O)c(C(=O)O)cn(C3CC3)c12` [MOXIFLOXACIN], the Activity (Mus musculus [12]) is reported as “Non-Toxic”.

With `CO[C@H]1/C=C/O[C@@]2(C)Oc3c(C)c(O)c4c(O)c(c(/C=N/N5CCN(C)CC5)c(O)c4c3C2=O)NC(=O)/C(C)=C\C=C\[C@H](C)[C@H](O)[C@@H](C)[C@@H](O)[C@@H](C)[C@H](OC(C)=O)[C@@H]1C` the inhibition [7] was “Active”.

From ChEMBL document CHEMBL4190407, “Identification of Morpholino Thiophenes as Novel Mycobacterium tuberculosis Inhibitors, Targeting QcrB” (J Med Chem, 2018)
